Screening data deposited in PubChem BioAssay by Johns Hopkins Ion Channel Center.
KCNQ1 act: potentiators or activators of human KCNQ1 potassium channel; P51787; CHO-K1 KCNQ1, thallium flux FluxOR fluorescence; hits give high values; B-score at 10 µM; 0.35% of 310,000 active;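 active = fluorescence ratio B-score, a plate-corrected score, at least three library SD, with initial intensity B-score within 5 SD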
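Test system: CHO-K1 cells stably expressing KCNQ1 / Medium: assay buffer / Also added: depolarizing K+/Tl+ stimulus, K2SO4 and Tl2SO4 each 12.5 mM in 5x stock / Incubation: 90 min dye loading and 20 min compound exposure, both at room temperature / Signal: thallium influx via FluxOR fluorescence, kinetic imaging / Evaluation: B score of baseline-normalized fluorescence ratio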
KCNK3 inh: human KCNK3 channel inhibition, primary screen | O14649 | CHO-KCNK3 thallium flux, FluxOR fluorescence; hits give low values | B-score at 10 µM | 0.84% of 340,000 active | AID 602410;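 active = B-score under library mean minus 4 SD, starting fluorescence ratio at most library mean plus 5 SD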;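 note: more negative B-score means stronger inhibition of thallium flux through KCNK3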
hERG protect: shields human hERG channel from block by proarrhythmic agents; Q12809; CHO-hERG, FluxOR thallium flux, dofetilide IC70 present; activation (rescue from dofetilide block), less the hit threshold, % at 10 µM; 0.51% of 310,000 active;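 active = activation above the mean of controls blocked by dofetilide plus 5 SD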;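 note: thallium influx through hERG after potassium depolarization seen as dye fluorescence rise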
Target sequence (Q12809 whole entry, looked up): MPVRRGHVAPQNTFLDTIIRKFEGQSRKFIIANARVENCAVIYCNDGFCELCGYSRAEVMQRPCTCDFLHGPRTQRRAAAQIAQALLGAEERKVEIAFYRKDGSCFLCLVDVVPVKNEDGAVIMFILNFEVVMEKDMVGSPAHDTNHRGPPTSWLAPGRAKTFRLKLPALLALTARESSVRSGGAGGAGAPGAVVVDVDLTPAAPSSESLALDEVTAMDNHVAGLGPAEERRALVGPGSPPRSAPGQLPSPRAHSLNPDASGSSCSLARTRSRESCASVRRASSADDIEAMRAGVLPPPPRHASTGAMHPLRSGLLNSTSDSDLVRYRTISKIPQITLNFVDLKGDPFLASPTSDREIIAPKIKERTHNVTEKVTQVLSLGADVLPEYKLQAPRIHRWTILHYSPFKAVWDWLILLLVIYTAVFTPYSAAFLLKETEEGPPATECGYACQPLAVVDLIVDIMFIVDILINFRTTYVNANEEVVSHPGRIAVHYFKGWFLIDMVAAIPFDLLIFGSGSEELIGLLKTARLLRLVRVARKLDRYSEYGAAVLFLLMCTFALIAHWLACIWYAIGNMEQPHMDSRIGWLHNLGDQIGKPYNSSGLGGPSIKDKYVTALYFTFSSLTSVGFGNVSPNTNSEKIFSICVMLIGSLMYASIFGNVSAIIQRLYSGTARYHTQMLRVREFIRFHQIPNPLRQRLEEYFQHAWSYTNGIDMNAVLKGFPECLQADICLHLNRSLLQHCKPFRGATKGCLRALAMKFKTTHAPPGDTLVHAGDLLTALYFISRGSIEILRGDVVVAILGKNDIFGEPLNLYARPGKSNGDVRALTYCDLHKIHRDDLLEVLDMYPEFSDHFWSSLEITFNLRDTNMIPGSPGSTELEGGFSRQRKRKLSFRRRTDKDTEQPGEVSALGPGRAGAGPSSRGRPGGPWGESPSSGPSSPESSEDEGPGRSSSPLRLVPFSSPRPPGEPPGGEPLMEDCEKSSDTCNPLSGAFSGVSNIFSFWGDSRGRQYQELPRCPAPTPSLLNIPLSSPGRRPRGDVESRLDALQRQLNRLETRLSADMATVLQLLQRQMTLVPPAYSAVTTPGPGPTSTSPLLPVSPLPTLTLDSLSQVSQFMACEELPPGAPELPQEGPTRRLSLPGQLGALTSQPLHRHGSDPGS
Kir21 block: blocks the mouse Kir2.1 inward-rectifier potassium channel. P35561. HEK293-Kir2.1, FluxOR thallium flux fluorescence; hits give low values. B-score at 10 µM. 0.85% of 310,000 active. AID 1672;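 active = fluorescence ratio B-score at or below minus 3 SD of library scores, with starting-brightness B-score within 2 SD, cut at about -4.2 in these data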;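 note: channel flux triggered by added potassium and thallium sulfate stimulus; B-score of peak minus minimum fluorescence over baseline after thallium stimulus; more negative B-score means stronger Kir2.1 block with less thallium influx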
KCNK9 inh: inhibitors of human KCNK9 two-pore domain potassium channel; 1.2% of 310,000 active; HEK293 KCNK9, FluxOR thallium flux fluorescence; hits give low values; B-score at 10 µM; AID 488922;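 active = ratio B-score over 3 SD below the library mean, with starting fluorescence within 5 SD of its mean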;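 note: negative B-score means less thallium flux so channel inhibition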
KCNQ1 inh: inhibitors of human KCNQ1 potassium channel; P51787; CHO-K1 KCNQ1, FluxOR thallium flux fluorescence; hits give high values; B-score at 10 µM; 1.3% of 310,000 active;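 active = compounds whose thallium flux B-score, printed positive for inhibition, exceeds three library SD while starting fluorescence stays within three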;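 note: channel opened by potassium depolarization with thallium stimulus after 20 min compound exposure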
KCNK9 block conf: human KCNK9 inhibitor confirmation; 43% of 4,900 active; inhibition, % at 10 µM; shares compounds with KCNK9 inh; HEK293 KCNK9 cells, FluxOR thallium flux fluorescence;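 active = thallium signal inhibited by more than 5 SD of the compound-free buffer control wells, on both duplicate plates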;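 note: 0% = assay buffer control wells without compound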
Kir21 sel: tests whether KCNK9 modulators also affect mouse Kir2.1; shares compounds with KCNK9 inh; Kir2.1 cells, FluxOR thallium flux fluorescence; inhibition, % at 10 µM; 4% of 4,900 active;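 active = thallium signal drop more than 5 SD beyond the mean of the no-compound control wells, seen in both duplicate plates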;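 note: signal is fluorescence rise after thallium addition divided by baseline fluorescence; plate controls were assay buffer only for no effect and full block by chlorpromazine control for full effect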
HEK293 Tl ctr: non-induced cell nonspecific activity of KCNK9 modulators; inhibition, % at 10 µM; non-induced KCNK9-HEK293, FluxOR thallium flux; 40% of 4,900 active; shares compounds with KCNK9 inh; AID 492997;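 active = thallium signal drop beyond 5 SD of the untreated control mean, on both duplicate plates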;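 note: plate controls were buffer only IC0 wells for no effect and SID17386958 at its maximal inhibitory level for full effect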
* hit, by the source's call; i = inactive; nt = not tested or not shown. Only some compounds are listed: those with a hit (about 3.7% of all), similar ones and a draw of the others.

SMILES	KCNQ1 act	KCNK3 inh	hERG protect	Kir21 block	KCNK9 inh	KCNQ1 inh	KCNK9 block conf	Kir21 sel	HEK293 Tl ctr
CN1CCCC(CC2Oc3ccccc3Sc3ccccc32)C1 (stereo unspecified)	i	i	-12	-3.5	i	i	nt	nt	nt
CN(C)c1ccc(C(c2nnnn2C(C)(C)C)N2CCN(C(=O)c3ccco3)CC2)cc1 (stereo unspecified)	i	i	-14	2	i	i	nt	nt	nt
COc1ccc(N2CCN(C3CCCCC3NS(=O)(=O)c3ccc(Cl)cc3)CC2)cc1 (stereo unspecified)	i	i	-2	1.1	i	i	i	i	i
CCOc1cccc(C(=O)Nc2cccc(C(C)=O)c2)c1	i	i	-6	-4	i	i	nt	nt	nt
O=C(OCc1ccc(Br)cc1)c1cccc(S(=O)(=O)N2CCCC2)c1	i	i	-21	-1.8	-12*	i	i	i	34%*
O=C(Nc1cccc(F)c1)/C(=C/c1ccco1)NC(=O)c1ccco1	i	i	-11	0.65	i	i	nt	nt	nt
COc1ccc2c(c1)C(SCC(=O)NCCc1ccccc1)CC(C)(C)O2 (stereo unspecified)	i	i	-9	-3.4	i	i	i	i	i
Cc1ccc(/C=C2\SC(=S)N(C(Cc3ccccc3)C(=O)O)C2=O)cc1 (stereo unspecified)	i	i	-17	1.9	i	i	i	i	i
COc1ccc(/C=C/C(=O)c2ccccc2)cc1COc1ccccc1F	i	-12*	-12	1	-12*	i	50%*	i	32%*
O=C(Nc1ccc(F)cc1)N(Cc1cccs1)Cc1cc2cc3c(cc2[nH]c1=O)OCO3	i	i	-7	-1.1	-11*	i	i	i	42%*
Cc1cc(OCc2cccc(Cl)c2)c(C)cc1CN1CCOCC1	i	i	-18	-1.4	-14*	i	52%*	i	32%*
Cc1ccc(S(=O)(=O)c2cccc(S(=O)(=O)N3CCCC3)c2)cc1S(=O)(=O)N1CCCC1	i	i	-8	-0.69	-16*	i	32%*	i	26%*
CNC(=O)C1C(=S)NC(N)=C(C#N)C1c1ccccc1 (stereo unspecified)	i	i	-14	-0.57	i	i	nt	nt	nt
Cc1ccc2c(cnn2C(=O)CCC(=O)NC2CCCCC2)c1	i	i	-8	-0.51	i	i	nt	nt	nt
Cc1ccc(-c2csc(N(CC3CCCO3)C(=O)c3ccco3)n2)cc1 (stereo unspecified)	i	i	-12	0.91	-8.6*	i	43%*	i	34%*
CCOC(=O)[C@@H]1[C@H]2COc3ccc(Br)cc3[C@@H]2N2C(=O)N(c3ccc(C(F)(F)F)cc3)C(=O)[C@@]12C	i	i	-5	-0.92	-12*	i	74%*	i	41%*
O=C(Nc1ccncc1)c1cc(S(=O)(=O)N2CCN(c3ccccc3)CC2)ccc1Cl	i	i	-11	-0.64	i	i	nt	nt	nt
COc1ccccc1/C=C/C=N/NC(=O)c1cccs1	i	i	-5	-0.34	i	i	nt	nt	nt
CCOc1cc(C2C(C#N)=C(N)OC3=C2C(=O)CC(C)(C)C3)cc([N+](=O)[O-])c1O (stereo unspecified)	i	i	-4	-0.03	i	i	nt	nt	nt
CCCCNC(=S)N1CCn2cccc2C1c1ccccc1 (stereo unspecified)	i	i	-12	1.2	i	i	nt	nt	nt
Cc1cccc(/C=C/C(=O)c2cc(Br)ccc(=O)c2O)c1	25*	i	-2	0.95	i	i	i	i	i
O=C(CN(c1ccc(F)cc1)S(=O)(=O)c1ccc2c(c1)OCCO2)Nc1ccccc1	i	i	-9	0.5	i	i	nt	nt	nt
Fc1ccc(Nc2nc(NCc3ccco3)c3ccccc3n2)cc1	i	i	-28	-3.9	i	i	nt	nt	nt
O=C(N/N=C/c1ccc(-c2cccc(C(F)(F)F)c2)o1)c1cccc(F)c1	i	i	-19	1.9	-9.9*	i	i	i	i
CC(C)NC(=O)c1cnc(N2CCN(c3ccccn3)CC2)c2ccccc12	i	i	-3	2.1	i	i	nt	nt	nt
SMILES	KCNQ1 act	KCNK3 inh	hERG protect	Kir21 block	KCNK9 inh	KCNQ1 inh	KCNK9 block conf	Kir21 sel	HEK293 Tl ctr
O=C(Nc1ccccc1)c1ccccc1OCc1cccc([N+](=O)[O-])c1	i	i	-11	0.34	-12*	i	i	i	28%*
O=C(c1ccc(Cl)nc1)c1cccs1	i	nt	-5	-0.08	i	i	nt	nt	nt
CCn1c(SCC(=O)NC2CCCCC2)nnc1-c1cc2cccc(OC)c2o1	i	i	-9	-1.2	i	i	i	i	i
Cc1nc(SCC(=O)NC(C)(C#N)C2CC2)c2c(-c3cccs3)csc2n1 (stereo unspecified)	i	i	-12	-0.46	-11*	i	48%*	i	i
COc1cccc(C2=NOC(C(=O)Nc3cc(C)on3)C2)c1 (stereo unspecified)	i	i	-10	-2	i	i	nt	nt	nt
COc1ccccc1-c1nc(C#N)c(N2CCN(c3ccccc3)CC2)o1	i	i	-8	1.9	-12*	i	44%*	i	i
Cc1sc2nc(C3CC3)nc(SCC(=O)N3c4ccccc4CC3C)c2c1C (stereo unspecified)	i	i	-16	-1.2	i	i	i	i	i
O=C(c1ccc(-c2ccccc2Cl)o1)N1CCCCCCC1	nt	i	nt	nt	nt	nt	nt	nt	nt
Cc1ccc(-n2[nH]c(C)c(C=Nc3cc(C)ccn3)c2=O)cc1	i	i	-1	1.7	i	i	nt	nt	nt
CN(CC(=O)NC(=O)NCc1ccccc1)Cc1ccc(Cl)c(Cl)c1	i	i	-9	-0.02	i	i	i	i	i
COc1c(C)cc(C(=O)C2CCCN(C(=O)c3ccc4[nH]ccc4c3)C2)cc1C (stereo unspecified)	i	i	-22	0.69	i	i	i	i	i
O=C(OCn1nnc2ccccc2c1=O)C1CCN(S(=O)(=O)c2cccs2)CC1	i	i	-11	0.06	i	i	nt	nt	nt
CCCn1c(N)c(N(CCOC)C(=O)c2ccccc2)c(=O)[nH]c1=O	i	i	-4	1.8	i	i	nt	nt	nt
